PAFAH2 FP inh – PAFAH2 enzyme inhibitors, primary screen, biochemical, fluorescence polarization, human | Platelet-activating factor acetylhydrolase 2, cytoplasmic (Homo sapiens), Q99487 | recombinant PAFAH2, FP-rhodamine activity probe | inhibition, % at 3.39 µM | 0.99% of 340,000 active;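 active = inhibition above the mean over all tested compounds plus 3 SD, cut at about 30% in these data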;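 note: inhibitors block probe labeling of enzyme so polarization drops; 0% = enzyme with DMSO and 100% = wells lacking PAFAH2 protein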
PAFAH1B2 inh – PAFAH1B2 enzyme inhibitors, primary screen, biochemical, fluorescence polarization, human. inhibition, % at 3.39 µM. 1.2% of 340,000 active. AID 492953, 2010. recombinant PAFAH1B2, FP-rhodamine activity probe. Platelet-activating factor acetylhydrolase IB subunit alpha2 (Homo sapiens), P68402;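 active = inhibition above the mean of all tested compounds plus 3 SD, cut at about 24% in these data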;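 note: 0% = enzyme with DMSO and 100% = wells lacking PAFAH1B2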
Target sequence (P68402 whole entry, looked up): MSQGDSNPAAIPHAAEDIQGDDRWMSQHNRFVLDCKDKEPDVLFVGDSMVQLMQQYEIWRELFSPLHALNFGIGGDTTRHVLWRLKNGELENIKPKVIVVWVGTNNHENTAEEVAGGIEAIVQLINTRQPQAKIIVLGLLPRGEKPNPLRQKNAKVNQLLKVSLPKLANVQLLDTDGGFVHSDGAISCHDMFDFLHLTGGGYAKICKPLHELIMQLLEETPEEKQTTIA
PREPL inhibitor – PREPL enzyme inhibitors, primary screen, biochemical, fluorescence polarization | Prolyl endopeptidase-like (Homo sapiens), Q4J6C6 | inhibition, % at 5.96 µM | recombinant PREPL, fluorescence polarization activity-based probe | 0.68% of 320,000 active | AID 2751, 2010; in the data active = inhibition above about 43%;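 note: 0% = enzyme with DMSO and 100% = wells lacking enzyme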
pPAFAH inh – pPAFAH enzyme inhibitors, primary screen, biochemical, fluorescence polarization, human | Platelet-activating factor acetylhydrolase (Homo sapiens), Q13093 | inhibition, % at 3.39 µM | 1.5% of 330,000 active | recombinant pPAFAH, FP-rhodamine probe fluorescence polarization;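 active = inhibition above the mean inhibition across the screen plus 3 SD, cut at about 25% in these data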;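 note: inhibitors block binding of the rhodamine activity-based probe so polarization drops; 0% = enzyme with DMSO and 100% = wells lacking pPAFAH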
Target sequence (Q13093 whole entry, looked up): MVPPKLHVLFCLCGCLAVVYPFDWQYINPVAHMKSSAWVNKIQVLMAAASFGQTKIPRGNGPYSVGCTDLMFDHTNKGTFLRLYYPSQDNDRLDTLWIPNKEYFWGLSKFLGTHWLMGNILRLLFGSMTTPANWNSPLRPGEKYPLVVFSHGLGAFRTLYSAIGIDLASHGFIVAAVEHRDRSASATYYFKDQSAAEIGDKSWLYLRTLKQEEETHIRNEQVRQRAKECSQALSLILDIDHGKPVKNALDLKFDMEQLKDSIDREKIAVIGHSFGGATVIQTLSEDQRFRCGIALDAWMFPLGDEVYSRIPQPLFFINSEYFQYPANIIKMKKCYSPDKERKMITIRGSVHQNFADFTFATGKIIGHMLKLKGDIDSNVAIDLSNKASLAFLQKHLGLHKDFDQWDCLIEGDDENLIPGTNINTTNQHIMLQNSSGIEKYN
PAFAH1B3 FP inh – PAFAH1B3 enzyme inhibitors, primary screen, biochemical, fluorescence polarization, human. 0.28% of 340,000 active. AID 492972, 2010. inhibition, % at 3.39 µM. Platelet-activating factor acetylhydrolase IB subunit alpha1 (Homo sapiens), Q15102. recombinant PAFAH1B3, FP-rhodamine probe;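 active = inhibition above the screen-wide average of all tested compounds plus 3 SD, cut at about 25% in these data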;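 note: 0% = enzyme with DMSO only and 100% = wells lacking PAFAH1B3 protein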
Apaf-1 inh – inhibitors of human Apaf-1 apoptosome, primary screen, biochemical, DEVD-Rh110 fluorescence, uHTS; Apoptotic protease-activating factor 1 (Homo sapiens), O14727; reconstituted apoptosome caspase-3 activity; inhibition, % at 20 µM; 0.71% of 330,000 active; AID 489030, 2010; active = inhibition of at least 40% at 20 µM;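 note: plate controls were DMSO wells for no effect and DEVD-CHO caspase inhibitor wells for full effect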
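System: Apoptosome proteins | Medium: Hepes pH 7.5 with detergent and BSA | Also added: Cytochrome c trigger plus (Z-DEVD)2-Rh110 caspase-3 substrate | Incubation: 30 min compound preincubation, 50 min activation, room temperature | Detection: Rhodamine 110 fluorescence at Ex 480/Em 540 nm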
Apaf-1 inh conf – Apaf-1 inhibitors, single-dose retest, confirmation, biochemical, fluorescence, DEVD-Rh110, 20 µM | shares compounds with Apaf-1 inh | reconstituted apoptosome, caspase-3 DEVD-Rh110 fluorescence | inhibition, % at 20 µM | 25% of 1,800 active | AID 504614, 2011;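 active = mean inhibition of at least 40% at 20 µM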;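 note: plate controls were DMSO wells for no effect and DEVD-CHO caspase inhibitor control wells for full effect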
Rh110 quench – Rh110 fluorescence interference by putative Apaf-1 inhibitors, confirmation, artefact control for Apaf-1 inhibitor project, biochemical, 20 µM; shares compounds with Apaf-1 inh; quenched caspase reaction; activation (fluorescence interference), % at 20 µM; 1,800 tested, under 10 active; AID 504615, 2011;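 active = signal rise of 40% or more at 20 µM, treated as a fluorescence artifact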
Apaf1 inh interf – fluorescence interference of Apaf-1 inhibitor hits, dose response, artefact control for Apaf-1 inhibitor project; fluorescence interference counterscreen, Apaf-1 assay format; shares compounds with Apaf-1 inh; IC50, µM; 460 tested, under 10 active; call rule not given here
The depositor's hits bear a star; ! = a repeat was not active. Most compounds without a hit are left out; they make up all but 3.5% or so of the library.

For C#CCOCCOCCOCCNc1nc(N2CCOCC2)nc(N2CCN(C(=O)CCCCCCCCCCNC(=O)[C@H]([C@@H](C)CC)n3cc(CCCCN=C(N)N)nn3)CC2)n1 the results were PAFAH2 FP inh 1.3, PAFAH1B2 inh -9.5, PREPL inhibitor 26.9, pPAFAH inh 3.8, PAFAH1B3 FP inh 6.2, Apaf-1 inh 59.5*, Apaf-1 inh conf 29.2 and Rh110 quench 0.8.
`O=C(Cn1cc([N+](=O)[O-])cn1)N1CCc2ccccc2C1` gave PAFAH2 FP inh -8.4, PAFAH1B2 inh 2.6, PREPL inhibitor -7.8, pPAFAH inh 3.4, PAFAH1B3 FP inh 8.7 and Apaf-1 inh -19.0.
`CCCCN(CC)S(=O)(=O)c1ccc(C(=O)N(CCCN(C)C)c2nc3cc(C)cc(C)c3s2)cc1` gave PAFAH2 FP inh 0.2, PAFAH1B2 inh 4.2, PREPL inhibitor 5.3, pPAFAH inh 2.0, PAFAH1B3 FP inh 4.5, Apaf-1 inh 47.1*, Apaf-1 inh conf 15.2 and Rh110 quench 6.7.
`COc1ccc(CCNC(=O)CCn2c(=O)c3cccn3c3ccc(F)cc32)c(OC)c1OC` gave PAFAH2 FP inh 4.8, PAFAH1B2 inh 3.4, PREPL inhibitor 6.8, pPAFAH inh 7.5, PAFAH1B3 FP inh 3.3 and Apaf-1 inh 0.7.
COC(=O)c1cccc(NC(=O)Cc2coc3cc(OC)ccc23)c1 was read as PAFAH2 FP inh -0.9, PAFAH1B2 inh 1.5, PREPL inhibitor -11.1, pPAFAH inh 2.9, PAFAH1B3 FP inh 1.7 and Apaf-1 inh -13.6.
For COCCn1c(N)c(C(=O)OCc2ccccc2)c2nc3ccccc3nc21 the results were PAFAH2 FP inh 4.2, PAFAH1B2 inh 4.0, PREPL inhibitor -7.5, pPAFAH inh 14.1, PAFAH1B3 FP inh 10.6, Apaf-1 inh 94.5*, Apaf-1 inh conf 7.8 and Rh110 quench 1.1.
COc1ccc(S(=O)(=O)NCc2ccc3c(c2)cc(C)n3C)cc1 was read as PAFAH2 FP inh 18.9, PAFAH1B2 inh 5.5, PREPL inhibitor -4.1, pPAFAH inh 12.8, PAFAH1B3 FP inh -0.6, Apaf-1 inh 50.7*, Apaf-1 inh conf 17.3 and Rh110 quench 3.4.
For COc1cccc2sc(N(CCN(C)C)C(=O)c3ccc4c(c3)CCCC4)nc12 the results were PAFAH2 FP inh -3.1, PAFAH1B2 inh 0.7, PREPL inhibitor -9.9, pPAFAH inh 4.6, PAFAH1B3 FP inh 1.8, Apaf-1 inh 50.0*, Apaf-1 inh conf 18.5 and Rh110 quench 9.3.
For O=C1CC(=Nc2ccccc2)NN1c1ccccc1 the results were PAFAH2 FP inh 6.2, PAFAH1B2 inh 10.3, PREPL inhibitor 17.2, pPAFAH inh 8.2, PAFAH1B3 FP inh 12.1, Apaf-1 inh 66.1*, Apaf-1 inh conf 18.9 and Rh110 quench 8.0.
Screening CCNC(=O)c1c(NC(=O)c2cc(-c3cc(C)cc(C)c3O)n[nH]2)sc2c1CCCC2 returned PAFAH2 FP inh -8.9, PAFAH1B2 inh 0.8 and PAFAH1B3 FP inh -1.5.
For Cc1ccc(S(=O)(=O)NC2=C(N3CCN(c4ccccc4F)CC3)C(=O)c3ccccc3C2=O)cc1 the results were PAFAH2 FP inh 2.5, PAFAH1B2 inh 7.9, PREPL inhibitor 29.9, pPAFAH inh 7.5, PAFAH1B3 FP inh 7.6, Apaf-1 inh 75.9*, Apaf-1 inh conf 19.8 and Rh110 quench 1.8.
Cc1ccc(-c2nn3c(C)nnc3c3ccccc23)cc1S(=O)(=O)NC(C)c1ccccc1 (centres undefined) was read as PAFAH2 FP inh -10.0, PAFAH1B2 inh 25.9*, PREPL inhibitor -29.7, pPAFAH inh 3.6, PAFAH1B3 FP inh 3.8, Apaf-1 inh 56.6*, Apaf-1 inh conf 61.5*, Rh110 quench 8.2 and Apaf1 inh interf >100.
`COc1ccc(C2(C)C(C#N)C(=O)NC(=O)C2C#N)cc1` (centres undefined) gave PAFAH2 FP inh 0.8, PAFAH1B2 inh 2.5 and PAFAH1B3 FP inh 7.0.
Cc1ccc(Cl)cc1NC1=C/C(=N\S(=O)(=O)c2cccs2)c2ccccc2C1=O was read as PAFAH2 FP inh 31.4*, PAFAH1B2 inh 27.6*!, PREPL inhibitor 26.2, pPAFAH inh 25.1*, PAFAH1B3 FP inh 57.8*, Apaf-1 inh 95.0*, Apaf-1 inh conf 96.8*, Rh110 quench -0.2 and Apaf1 inh interf >100.
Screening CCN(C(=S)Nc1cccnc1)c1cccc2ccccc12 returned PAFAH2 FP inh 0.8, PAFAH1B2 inh -0.1, PREPL inhibitor 6.6, pPAFAH inh 0.1, PAFAH1B3 FP inh -1.1, Apaf-1 inh 84.7*, Apaf-1 inh conf 11.5 and Rh110 quench -3.9.
Screening CCOP(=O)(c1ccc(N(C)C)cc1)C(O)c1ccccc1F (centres undefined) returned PAFAH2 FP inh 5.0, PAFAH1B2 inh 4.6, PREPL inhibitor 3.2, pPAFAH inh 1.9, PAFAH1B3 FP inh 5.3 and Apaf-1 inh 6.1.
COC(=O)CCC(=O)OC1(C)C(=O)C=C2C=C(C3CC3)N(C3CCCC3)C=C2C1=O (centres undefined) was read as PAFAH2 FP inh -1.9, PAFAH1B2 inh 0.1, PREPL inhibitor 15.2, pPAFAH inh 7.8, PAFAH1B3 FP inh 7.5, Apaf-1 inh 67.5*, Apaf-1 inh conf 38.3 and Rh110 quench 7.8.
CCC1(C)Cc2c(sc(NC(=S)NC(=O)c3ccccc3)c2C#N)CO1 (centres undefined) was read as PAFAH2 FP inh 0.8, PAFAH1B2 inh 2.6, PREPL inhibitor 1.1, pPAFAH inh 5.0, PAFAH1B3 FP inh 2.4 and Apaf-1 inh -3.5.
Screening COc1ccccc1-c1sc2cc3c(cc2c1C#Cc1cncn1C)OCO3 returned PAFAH2 FP inh 4.4, PAFAH1B2 inh -7.0, PREPL inhibitor 13.8, pPAFAH inh 11.7, PAFAH1B3 FP inh 0.9 and Apaf-1 inh 31.1.
COC(=O)c1ccc(NC(=S)N2CCN(Cc3ccccc3OC)CC2)cc1 was read as PAFAH2 FP inh 1.1, PAFAH1B2 inh 5.0, PREPL inhibitor 2.1, pPAFAH inh -0.9, PAFAH1B3 FP inh 5.0 and Apaf-1 inh 16.6.
Screening CC(C)c1cccc(C(C)C)c1NC(=S)Nc1cccc(Cl)c1 returned PAFAH2 FP inh 0.8, PAFAH1B2 inh 5.5, PREPL inhibitor 22.2, pPAFAH inh 0.3, PAFAH1B3 FP inh 3.0 and Apaf-1 inh 6.8.

Compound activity (PubChem)
